Results from different studies.
Lines come from different studies, so protocols differ.
Cell line: MCF7
Effect on: cell growth or viability

| Structure (SMILES) | technique | time | IC50 |
| --- | --- | --- | --- |
| CC(=O)O[C@H]1C(=O)[C@@]2(C)[C@H]([C@H](OC(=O)c3ccccc3)[C@]3(O)C[C@H](OC(=O)[C@H](O)[C@@H](NC(=O)c4ccccc4)c4ccccc4)C(C)=C1C3(C)C)[C@]1(OC(C)=O)CO[C@@H]1C[C@@H]2O |  |  | 0.00751 µM |
| CC(C)c1ccc(/C=C2\N=C(SCC(=O)O)N(c3ccccc3)C2=O)cc1 | MTT |  | 49.2 mg/L |
| Cc1ccc(NNc2nc3ccc(Br)cc3c(=O)n2-c2ccccc2)cc1 | MTT | 48 h | > 200 µM |
| O=[N+]([O-])c1cc(Br)c(O)c(C=NNc2ccccc2)c1 | MTT | 24 h | 6.4 µM |
| O=C1Nc2ccccc2C1=Nc1ccccc1Br | MTT | 48 h | > 100 µM |
| O=C1Nc2ccccc2/C1=N/N=C/c1cccc([N+](=O)[O-])c1 | MTT | 24 h | 48.9 mg/L |
| O=C1C(=Nc2ccccc2I)c2ccccc2N1Cc1ccc([N+](=O)[O-])cc1 | MTT | 48 h | 11.6 µM |
| CN(C)c1cccc(Nc2nc(-c3ccncc3)nc3c2CNCC3)c1 | MTT |  | 46.4 µM |
| CC(=O)O[C@@]12CO[C@@H]1C[C@H](O)[C@@]1(C)C(=O)[C@H](O)C3=C(C)[C@@H](OC(=O)[C@H](O)[C@@H](NC(=O)OC(C)(C)C)c4ccccc4)C[C@@](O)([C@@H](OC(=O)c4ccccc4)[C@H]21)C3(C)C | MTT | 48 h | 92.5 µM |
| COc1cc([C@@H]2c3cc4c(cc3[C@@H](O[C@@H]3O[C@@H]5CO[C@@H](C)O[C@H]5[C@H](O)[C@H]3O)[C@H]3COC(=O)[C@H]23)OCO4)cc(OC)c1O | MTT | 48 h | 10.9 µM |
| O=C(O)c1cn(Cc2ccc(C(F)(F)F)cc2)c2ccc(Oc3ccccc3)cc2c1=O | MTT | 48 h | 21.2 µM |
| CCOC(=O)c1c(C)nc2ccc(-c3ccc(F)c(F)c3)cc2c1O | MTT | 48 h | 12 µM |
| C/C(=N\N=C(/C)c1c(O)c2ccccc2oc1=O)c1c(O)c2ccccc2oc1=O | MTT | 48 h | 33.6 µM |
| CC(C)CNC(=S)N/N=C/c1cccc2cc3ccccc3nc12 | MTT | 48 h | > 50 µM |
| C[C@H]1[C@H](C)CC[C@]2(C)CC[C@]3(C)C(=CC(=O)[C@@H]4[C@@]5(C)CC[C@@H](O)[C@](C)(C(=O)NCc6cn(-c7cccc(C(F)(F)F)c7)nn6)[C@@H]5CC[C@]43C)[C@H]12 | MTT | 24 h | 73.2 µM |
| C=CCN1C(=O)C(=Nc2cccc(C)c2)c2ccccc21 | MTT | 48 h | > 100 µM |
| O=C(O)c1c[nH]c2ccc(Oc3ccccc3)cc2c1=O | MTT |  | ≥ 200 µM |
| CC(=O)O[C@@H]1[C@@H](OC(C)=O)[C@H](OC(C)=O)CO[C@H]1n1cc(Cn2c(C(C)=O)nc3ccccc32)nn1 | LDH | 48 h | 2.73 µM |
| COc1ccc(N(Cc2nc(-c3ccc(F)cc3)cs2)C(=O)CCCCCC(=O)NO)cc1 | MTT | 72 h | 10.2 µM |

| Structure (SMILES) | technique | time | IC50 |
| --- | --- | --- | --- |
| COc1cccc(N=C2SCC(=O)N2c2nnc(-c3ccc(C(F)(F)F)cc3N=C3SCC(=O)N3c3cccc(OC)c3)s2)c1 | MTT |  | 78.3 µM |
| COc1cc(N=C2C(=O)Nc3ccccc32)cc(OC)c1 | MTT | 48 h | 16.2 µM |
| NS(=O)(=O)c1ccc(-n2nc(C(=O)NN3C(=O)c4ccccc4C3=O)cc2-c2ccccc2)cc1 | fluorescence | 48 h | 38.7 µM |
| O=C1C(Cl)=C(n2ccnc2)C(=O)c2ccccc21 | MTT | 24 h | 48.8 mg/L |
| O=[N+]([O-])c1ccc(O)c(C=NNc2ccc(Cl)cc2)c1 | MTT | 24 h | 9.3 µM |
| O=C1Nc2ccccc2C1=Nc1cccc(Cl)c1 | MTT | 48 h | > 100 µM |
| Fc1ccc2c(-c3nnc(Cc4ccccc4)s3)nn(Cc3ccccc3)c2c1 |  | 48 h | 161 µM |
| O=S(=O)([O-])c1ccc(O)c(C=NNC(=S)Nc2cccc3ccccc23)c1.[Na+] | MTT | 48 h | > 800 mg/L |
| Cc1noc(-c2nn(Cc3ccc(Cl)cc3Cl)c3ccccc23)n1 |  | 48 h | 47.5 µM |
| O=C(NCc1ccc(OC(F)(F)F)cc1)c1cn(Cc2ccc(F)cc2)c2ccc(Oc3ccccc3)cc2c1=O | MTT | 48 h | 79.6 µM |
| O=c1[nH]cc(F)c(=O)[nH]1 | MTT | 48 h | 11.3 µM |
| C[C@H]1[C@H](C)CC[C@]2(C)CC[C@]3(C)C(=CC(=O)[C@@H]4[C@@]5(C)CC[C@@H](O)[C@](C)(C(=O)NCc6cn(-c7ccc(Cl)cc7)nn6)[C@@H]5CC[C@]43C)[C@H]12 | MTT | 24 h | 134 µM |
| COc1cccc2c1C(=O)c1c(O)c3c(c(O)c1C2=O)C[C@@](O)(C(=O)CO)C[C@@H]3O[C@H]1C[C@H](N)[C@H](O)[C@H](C)O1 | MTT | 48 h | 3.1 µM |
| Fc1ccc2c(-c3nnc(Cc4ccccc4)s3)nn(Cc3ccc(Cl)cc3Cl)c2c1 |  | 48 h | 89.3 µM |
| O=[N+]([O-])c1ccc(NC(=S)N/N=C/c2cccc3cc4ccccc4nc23)cc1 | MTT | 48 h | > 50 µM |
| Cc1nc2ccc(-c3ccc(F)c(F)c3)cc2c(O)c1C(=O)O | MTT | 48 h | ≥ 100 µM |
| CC(C)[C@@H](CS(=O)(=O)C(C)C)N1C(=O)[C@@](C)(CC(=O)O)C[C@H](c2cccc(Cl)c2)[C@H]1c1ccc(Cl)cc1 | ATP luminescence | 48 h | ~3.9 µM |
| CCc1ccc(N=C2C(=O)N(Cc3ccccc3)c3ccccc32)cc1 | MTT | 48 h | 10.5 µM |
| O=C(C=Cc1cccs1)c1ccc(OCCCOc2ccc(C(=O)C=Cc3cccs3)cc2)cc1 | MTT | 48 h | 4.05 µM |

| Structure (SMILES) | technique | time | IC50 |
| --- | --- | --- | --- |
| O=C1CSC(=Nc2cc(C(F)(F)F)ccc2-c2nnc(N3C(=O)CSC3=Nc3ccc([N+](=O)[O-])cc3)s2)N1c1ccc([N+](=O)[O-])cc1 | MTT |  | 79.5 µM |
| NS(=O)(=O)c1ccc(-n2nc(C(=O)NN=Cc3cccnc3)cc2-c2ccccc2)cc1 | fluorescence | 48 h | 34.1 µM |
| Cc1cccc([N+](=O)[O-])c1N=C1SCC(=O)N1c1nnc(-c2ccc(C(F)(F)F)cc2N=C2SCC(=O)N2c2c(C)cccc2[N+](=O)[O-])s1 | MTT |  | 53.2 µM |
| c1ccc(Cn2nc(-c3nc(-c4ccccc4)n[nH]3)c3ccccc32)cc1 |  | 48 h | 97.4 µM |
| O=[N+]([O-])c1cc(I)c(O)c(C=NNc2ccc(Br)cc2)c1 | MTT | 24 h | 13.7 µM |
| CO[C@H]1[C@H](O[C@H]([C@H]2O[C@@H](n3ccc(=O)[nH]c3=O)[C@H](O)[C@@H]2O)[C@H](NCCCNC(=O)[C@@H](NC(=O)[C@@H](NC(=O)N[C@H](C(=O)O)C(C)C)[C@@H]2CCN=C(N)N2)[C@@H](OC(=O)CCCCCCCCCCCCN(O)C(=N)N)C(C)C)C(=O)O)O[C@H](CN)[C@H]1O | WST-1 |  | 0.95 µM |
| O=C(NO)Nc1nc2c(Cl)cc(Cl)cc2c(=O)n1-c1ccc(Cl)cc1 | MTT | 48 h | > 200 µM |
| NS(=O)(=O)c1ccc(-n2nc(C(=O)NN3C(=O)CCC3=O)cc2-c2ccccc2)cc1 | fluorescence | 48 h | 32.5 µM |
| C/C(=N\c1nc(N)nc(/N=C(\C)c2c(O)c3ccccc3oc2=O)n1)c1c(O)c2ccccc2oc1=O | MTT | 48 h | 6.68 µM |
| COc1ccccc1-n1cc(CNC(=O)[C@@]2(C)[C@H](O)CC[C@@]3(C)[C@H]2CC[C@]2(C)[C@@H]3C(=O)C[C@@H]3[C@@H]4[C@@H](C)[C@H](C)CC[C@]4(C)CC[C@]32C)nn1 | MTT | 24 h | 73.4 µM |
| O=C(NO)Nc1nc2ccc(Br)cc2c(=O)n1-c1ccccc1 | MTT | 48 h | 29.6 µM |
| O=C1C(=Nc2ccc(Cl)cc2Br)c2ccccc2N1Cc1ccc([N+](=O)[O-])cc1 | MTT | 48 h | 2.33 µM |
| O=C1CSC(=Nc2cc([N+](=O)[O-])ccc2[N+](=O)[O-])N1c1nnc(-c2ccc(C(F)(F)F)cc2N=C2SCC(=O)N2c2cc([N+](=O)[O-])ccc2[N+](=O)[O-])s1 | MTT |  | 83.4 µM |
| C(=N\Nc1cc(N/N=C/c2cccc3cccnc23)nc(-c2ccccc2)n1)/c1cccc2cccnc12 | MTT | 48 h | 10.4 µM |
| CC(=O)O[C@@H]1[C@@H](OC(C)=O)[C@H](OC(C)=O)CO[C@H]1n1cc(Cn2c(C(=O)/C=C/c3ccc(F)cc3)nc3ccccc32)nn1 | LDH | 48 h | 2.98 µM |
| C/C(=N\C(=N)/N=C(\C)c1c(O)c2ccccc2oc1=O)c1c(O)c2ccccc2oc1=O | MTT | 48 h | 19.6 µM |
| O=C(CCc1ccc(Cl)cc1)N1C(=O)C(=Nc2ccc(Cl)cc2Br)c2ccccc21 | MTT | 48 h | 34.1 µM |
| CC(=O)OC[C@H]1O[C@@H](n2cc(Cn3c(C(C)=O)nc4ccccc43)nn2)[C@H](OC(C)=O)[C@@H](OC(C)=O)[C@H]1OC(C)=O | LDH | 48 h | 3.79 µM |
